In publication PMC7705450 (The EMBO Journal, 2020):
Each block holds one molecule with its values, some of them ahead of it. Square brackets hold non-standard residues; d marks the D form. Ends that are not written are not given here. * marks the point of attachment. Biotin = O=C1N[C@H]2[C@H](CS[C@H]2CCCCC(=O)*)N1; pS = N[C@@H](COP(=O)(O)O)C(=O)O

Tests used:
[1] = molecular target: biotinylated STARD3 FFAT peptide (residues 200-216), pS209 (human); test: SPR
[2] = molecular target: biotinylated STARD3 FFAT peptide (residues 200-216), pS209 + pS213 (human); test: SPR
[3] = DHE transport assay between liposomes; type: biochemical; details: per cSTD3; absence of functional VAP; 37°C; n = 4
Summary of the method: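 LA liposomes (DOPC, 3 mol% MPB-PE; 62.5 µM total lipids final) were preincubated 5 min with 475 nM cSTD3 or pS209 cSTD3 in TN3 buffer (50 mM Tris-HCl pH 8, 75 mM NaCl) at 37°C with stirring. Read-out was DNS-PE emission at 525 nm with excitation at 310 nm. Transport was expressed as mol% DHE = 10×(F−F0)/(Fmax−F0), with F0 set by 10 mM methyl-β-cyclodextrin.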

[4] = molecular target: T1, recombinant MSP domain of MOSPD2 (315-445) (human, UniProt Q8NHP6 315-445); test: crystal structure
T1 sequence (looked up): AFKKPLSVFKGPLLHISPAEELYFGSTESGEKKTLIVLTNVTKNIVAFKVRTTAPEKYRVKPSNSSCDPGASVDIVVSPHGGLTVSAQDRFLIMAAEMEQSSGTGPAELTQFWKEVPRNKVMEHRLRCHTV

[5] = molecular target: T2, recombinant MSP domain of VAP-A (8-212), C-terminal His6 (human, UniProt Q9P0L0 8-212); test: crystal structure
T2 sequence (looked up): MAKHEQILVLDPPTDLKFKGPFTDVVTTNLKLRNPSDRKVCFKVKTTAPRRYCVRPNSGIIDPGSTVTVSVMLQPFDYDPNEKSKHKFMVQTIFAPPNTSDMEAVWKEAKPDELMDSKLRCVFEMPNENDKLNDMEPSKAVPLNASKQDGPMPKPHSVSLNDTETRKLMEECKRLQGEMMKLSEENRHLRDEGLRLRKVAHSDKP

[6] = molecular target: T3, recombinant MSP domain of MOSPD2 K363L (human, UniProt Q8NHP6 282-490, K363L); test: pull-down
T3 sequence (looked up): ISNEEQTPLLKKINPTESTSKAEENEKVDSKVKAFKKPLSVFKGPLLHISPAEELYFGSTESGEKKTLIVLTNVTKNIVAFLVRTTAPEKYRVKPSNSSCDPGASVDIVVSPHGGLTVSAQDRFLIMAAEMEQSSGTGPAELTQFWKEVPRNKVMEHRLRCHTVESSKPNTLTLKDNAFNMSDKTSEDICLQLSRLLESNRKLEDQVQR

[7] = molecular target: T2, recombinant MSP domain of VAP-A …; test: pull-down
[8] = molecular target: recombinant MSP domain of VAP-B (1-210), C-terminal His6 (human, UniProt O95292 1-210); test: pull-down
[9] = molecular target: T4, recombinant MSP domain of MOSPD2 (282-490), C-terminal His6 (human, UniProt Q8NHP6 282-490); test: pull-down
T4 sequence (looked up): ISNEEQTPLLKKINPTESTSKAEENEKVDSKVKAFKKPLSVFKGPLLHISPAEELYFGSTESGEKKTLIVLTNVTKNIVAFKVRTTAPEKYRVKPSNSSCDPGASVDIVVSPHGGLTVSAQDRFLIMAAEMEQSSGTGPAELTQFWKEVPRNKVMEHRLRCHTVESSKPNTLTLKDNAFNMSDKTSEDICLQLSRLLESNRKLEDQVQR

[10] = molecular target: T5, recombinant MSP domain of VAP-A K50L (human, UniProt Q9P0L0 8-212, K50L); test: pull-down
T5 sequence (looked up): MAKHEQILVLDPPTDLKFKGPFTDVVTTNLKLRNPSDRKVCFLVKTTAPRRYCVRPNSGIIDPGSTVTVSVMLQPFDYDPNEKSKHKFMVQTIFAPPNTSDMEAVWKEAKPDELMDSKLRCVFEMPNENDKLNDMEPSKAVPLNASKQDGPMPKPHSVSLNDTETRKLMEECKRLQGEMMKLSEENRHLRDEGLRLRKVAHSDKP

[11] = molecular target: recombinant MSP domain of VAP-B K43L (human, UniProt O95292 1-210, K43L); test: pull-down
Chain of recombinant MSP domain of VAP-B K43L (O95292 1-210 K43L): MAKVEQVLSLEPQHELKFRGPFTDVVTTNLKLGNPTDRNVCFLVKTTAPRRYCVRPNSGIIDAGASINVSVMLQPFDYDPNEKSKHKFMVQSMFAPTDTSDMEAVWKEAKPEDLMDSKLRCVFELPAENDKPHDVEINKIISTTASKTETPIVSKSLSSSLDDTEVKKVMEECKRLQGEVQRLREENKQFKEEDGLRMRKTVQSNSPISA

Chain of recombinant MSP domain of VAP-B (1-210), C-terminal His6 (O95292 1-210): as the sequence (O95292 1-210 K43L) above, with L43K counted along it

Molecule: recombinant MSP domain of MOSPD2 (282-490), C-terminal His6 (from UniProt Q8NHP6 282-490) (domain or fragment)
Kd [1]: 1.1 µM
Kd [2]: 0.35 µM

Molecule: recombinant MSP domain of VAP-A (8-212), C-terminal His6 (from UniProt Q9P0L0 8-212) (domain or fragment)
Kd [1]: 5.6 µM

B1: cSTD3 (protein)
chain: CLFSGALSEGQFYSPPESFAGSDNESDEEVAGKKSFSAQEREYIRQGKEATAVVDQILAQEENWKFEKNNEYGDTVYTIEVPFHGKTFILKTFLPCPAELVYQEVILQPERMVLWNKTVTACQILQRVEDNTLISYDVSAGAAGGVVSPRDFVNVRRIERRRDRYLSSGIATSHSAKPPTHKYVRGENGPGGFIVLKSASNPRVCTFVWILNTDLKGRLPRYLIHQSLAATMFEFAFHLRQRISELGARA
modifications: left off: GST, N-terminal, cleaved
Initial DHE transport rate [3]: 10.45 DHE molecules/min

Molecule: GAL[pS]EGQFY[pS]PPE[pS]FAG [phosphorylated FFAT peptide of STARD3 used for crystallisation with VAP-A (GALpSEGQFYpSPPEpSFAG)]
binding result [5]: binds

Molecule: Biotin-GAMRGALSEGQFY[pS]PPE[pS]FAG [biotinylated STARD3 FFAT peptide (residues 200-216), pS209 + pS213]
binding result [6]: binds

Further lines, results first:

Kd [1]: 7.1 µM
Molecule: recombinant MSP domain of VAP-B (1-210), C-terminal His6 (from UniProt O95292 1-210) (domain or fragment)

binding result [4]: binds
Molecule: CLFSGAL[pS]EGQFY[pS]PPE[pS]FAG

binding result [6]: binds
binding result [7]: binds
binding result [8]: binds
binding result [9]: binds
binding result [10]: binds
binding result [11]: binds
Molecule: Biotin-GAMRSILSEDEFYDALSDSES [biotinylated ORP1 FFAT peptide (residues 469-485)]
